Experimental data as given in ChEMBL document CHEMBL1806433, “Cytotoxicity of aporphines in human colon cancer cell lines HCT-116 and Caco-2: an SAR study” (Bioorg Med Chem Lett, 2011).

Assays:
[1] = test system: Caco-2; experiment: Cytotoxicity against human Caco2 cells after 72 hrs by MTS assay; type: functional, cell-based; conditions: Caco-2, 72 h
Procedure, shortened: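 Caco-2 grown in EMEM with 10% FBS, 1% nonessential amino acids, 1% L-glutamine and 1% antibiotic at 37 °C, 5% CO2. Cells plated at 5000-3,000/well 24 or 48 h before dosing. Serially diluted samples in DMSO (<0.5% in medium) for 72 h. Then MTS plus phenazine methosulfate for 3 h at 37 °C, OD490 read against 0.5% DMSO controls. IC50 reported as mean ± S.D. of three experiments.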

[2] = test system: HCT-116; experiment: Cytotoxicity against human HCT116 cells after 72 hrs by MTS assay; type: functional, cell-based; conditions: HCT-116, 72 h
Procedure, shortened: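 HCT-116 kept in McCoy's 5a with 10% FBS, 1% nonessential amino acids, 2% HEPES and 1% antibiotic at 37 °C, 5% CO2. Seeded at 5000-3,000 cells/well 24 or 48 h before treatment. Serial dilutions in DMSO (<0.5% in medium) applied for 72 h. MTS/phenazine methosulfate added for 3 h, OD490 read versus 0.5% DMSO controls. IC50 given as mean ± S.D. of three experiments.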

[3] = Cytotoxicity against human CCD-18Co cells after 72 hrs by MTS assay; type: cell-based
Procedure, shortened: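 72 h exposure to serially diluted samples in DMSO (<0.5% in medium), with 0.5% DMSO controls in parallel. MTS reagent with phenazine methosulfate then added for 3 h at 37 °C. Absorbance at 490 nm gives cell number relative to controls. IC50 is the concentration giving 50% growth inhibition, reported as mean ± S.D. of three separate experiments.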

[4] = test system: HCT-116; experiment: Ratio of etoposide IC50 to compound IC50 for human HCT116 cells; type: functional
[5] = test system: Caco-2; experiment: Ratio of etoposide IC50 to compound IC50 for human Caco2 cells; type: functional

Compound | IC50 [1] | IC50 [2] | IC50 [3] | Ratio IC50 [4] | Ratio IC50 [5]
CCC(CC)COc1c(OC)cc2c3c1-c1cc4c(cc1C[C@@H]3N(C)CC2)OCO4 | 22.8 µM | 26.6 µM | 50.7 µM |  | 
CCCCCOc1c(OC)cc2c3c1-c1cc4c(cc1C[C@@H]3N(C)CC2)OCO4 | 35.3 µM | 46.3 µM | 73.4 µM |  | 
COc1cc2c3c(c1OC(=O)c1ccccc1)-c1cc4c(cc1C[C@@H]3N(C)CC2)OCO4 | 25.9 µM | 25.2 µM | 45.1 µM |  | 
COc1c(Br)c2c3c(c1OC)-c1cc4c(cc1C[C@@H]3N(C)CC2)OCO4 | 101 µM | 100 µM | 181 µM |  | 
COc1cc2c3c(c1OC)-c1cc4c(cc1C[C@@H]3N(C(C)=O)CC2)OCO4 | 160 µM | 186 µM | 188 µM |  | 
CCOC(=O)N1CCc2cc(OC)c(OC)c3c2[C@@H]1Cc1cc2c(cc1-3)OCO2 | 83.2 µM | 81.4 µM | 112 µM |  | 
COc1cc2c3c(c1OC)-c1cc4c(cc1C[C@@H]3N(S(C)(=O)=O)CC2)OCO4 | 196 µM | 196 µM |  |  | 
CCOC(=O)N1CCc2cc(OC)c(O)c3c2[C@@H]1Cc1cc2c(cc1-3)OCO2 | 71.7 µM | 72.7 µM | 128 µM |  | 
CCOC(=O)N1CCc2cc(OC)c(OCC)c3c2[C@@H]1Cc1cc2c(cc1-3)OCO2 | 73.5 µM | 73.3 µM | 134 µM |  | 
CCOC(=O)N1CCc2cc(OC)c(OCc3ccccc3)c3c2[C@@H]1Cc1cc2c(cc1-3)OCO2 | 99.8 µM | 93.3 µM | 110 µM |  | 
COc1cc2c(cc1OC)[C@H](Cc1ccc3c(c1)OCO3)N(C)CC2 | 191 µM | 191 µM |  |  | 
COc1cc2c(c(-c3ccc4c(c3)OCO4)c1OC)[C@H](C)N(C)CC2 | 190 µM | 195 µM |  |  | 
COc1cc2c3c(c1O)-c1cc4c(cc1C[C@@H]3N(C)CC2)OCO4 [DOMESTICINE] | 73.5 µM | 73.3 µM | 134 µM | 3 | 4
COc1cc([C@@H]2c3cc4c(cc3[C@@H](O[C@@H]3O[C@@H]5CO[C@@H](C)O[C@H]5[C@H](O)[C@H]3O)[C@H]3COC(=O)[C@H]23)OCO4)cc(OC)c1O [ETOPOSIDE] | 18.6 µM | 25.5 µM | 44.4 µM |  | 
COc1cc2c3c(c1OC)-c1cc4c(cc1CC3N(C)CC2)OCO4 (centres undefined) [NANTENINE] | 36.2 µM | 38.3 µM | 56.5 µM |  | 
